Source: ChEMBL document CHEMBL1141571, “Design, synthesis, and trypanocidal activity of new aminoadamantane derivatives” (J Med Chem, 2008)
Where a name gives a salt, the structure may show the parent alone.

Tested on: Trypanosoma brucei
Experiment: Antitrypanosomal activity against Trypanosoma brucei
Assay type: functional, organism-based
Method in brief: (§1)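 In vitro assay against bloodstream-form T. brucei grown at pH 7.4. Concentrations inhibiting growth by 50% (IC50) and 90% (IC90) were calculated. Values are the mean of triplicate experiments ± SEM.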

Structure (SMILES)	IC50
NC12CC3CC(C1)CC(C1CCCCC1)(C3)C2	0.52 µM
NC1CCC(C23CC4CC(CC(C4)C2)C3)CC1 (configuration not stated)	0.33 µM
NCCC12CC3CC(C1)CC(c1ccccc1)(C3)C2	0.62 µM

Tested on: Trypanosoma brucei
Experiment: Antitrypanosomal activity against Trypanosoma brucei 427 at pH 7.4
Assay type: functional, organism-based
Method in brief: as §1

Structure (SMILES)	IC50	IC90
CCCCCCCCC12CC3CC(CC(C3)C1N)C2 (configuration not stated)	0.8 µM	1.06 µM
CCCCCCCCCCC12CC3CC(CC(C3)C1N)C2 (configuration not stated)	0.48 µM	0.67 µM
CCCCCCC12CC3CC(CC(C3)/C1=N\NC(N)=S)C2	2.81 µM	5.64 µM
CCCCCCCCCCCCCCC12CC3CC(CC(C3)/C1=N\NC(N)=S)C2	0.42 µM	0.54 µM
N=C(N)N/N=C1\C2CC3CC(C2)CC1(Cc1ccccc1)C3	0.41 µM	0.47 µM
CCCCCCC12CC3CC(CC(C3)C1N)C2 (configuration not stated)	1.32 µM	1.73 µM
CCCCCCCCCCCCC12CC3CC(CC(C3)C1NCC)C2 (configuration not stated)	0.59 µM	1.06 µM
CCCCCCCCCCC12CC3CC(CC(C3)C1NCC)C2 (configuration not stated)	1.09 µM	1.65 µM
CCCCCCCCCCCCC12CC3CC(CC(C3)C1N)C2 (configuration not stated)	0.47 µM	0.67 µM
CCCCCCCCCCCCCCC12CC3CC(CC(C3)/C1=N\NC(=N)N)C2	0.84 µM	1.3 µM
CCCCCCCCCCCCCCC12CC3CC(CC(C3)C1N)C2 (configuration not stated)	0.92 µM	1.98 µM
CCCCCCC12CC3CC(CC(C3)C1NCC)C2 (configuration not stated)	> 2 µM	–
CCCCCCCCC12CC3CC(CC(C3)/C1=N\NC(=N)N)C2	> 6 µM	–
CCCCCCC12CC3CC(CC(C3)/C1=N\NC(=N)N)C2	> 6 µM	–
NC1C2CC3CC(C2)CC1(Cc1ccccc1)C3 (configuration not stated)	2.07 µM	2.65 µM
N=C(N)N/N=C1\C2CC3CC(C2)CC1(c1ccccc1)C3	2.12 µM	2.81 µM
CCCCCCCCCCC12CC3CC(CC(C3)/C1=N\NC(=N)N)C2	0.09 µM	0.11 µM
NC12CC3CC(CC(C3)C1)C2 [AMANTADINE HYDROCHLORIDE]	> 132 µM	> 132 µM
CC(N)C12CC3CC(CC(C3)C1)C2 (configuration not stated) [RIMANTADINE HYDROCHLORIDE]	–	14 µM
